Experimental findings from ChEMBL document CHEMBL1152506, “Characterization and synthetic application of a novel beta1,3-galactosyltransferase from Escherichia coli O55:H7” (Bioorg Med Chem, 2009) are described below.

The target of series [1] is T1, Putative glycosyltransferase (Escherichia coli O55:H7) (UniProt B1B4J9).
T1 sequence (whole entry): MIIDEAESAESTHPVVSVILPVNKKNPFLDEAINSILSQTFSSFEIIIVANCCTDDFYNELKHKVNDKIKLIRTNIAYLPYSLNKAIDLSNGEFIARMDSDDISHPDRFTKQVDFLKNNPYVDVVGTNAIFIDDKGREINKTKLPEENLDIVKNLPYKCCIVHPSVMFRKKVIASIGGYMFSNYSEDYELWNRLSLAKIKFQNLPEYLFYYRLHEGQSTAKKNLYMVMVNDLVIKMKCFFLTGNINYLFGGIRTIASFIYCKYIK
Kind of series: Activity of Escherichia coli O55:H7 glycosyltransferase WbgO relative to GlcNAc. An outline of the steps: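 GST-fused WbgO made in E. coli BL21(DE3) and purified on glutathione resin. Assayed in 50 µL of 50 mM HEPES pH 7.0 with 5 mM MnCl2, 0.3 mM UDP-Gal plus UDP-[6-3H]Gal (10,000 cpm), 2 mM acceptor and 4 µg enzyme, 37 °C for 1 h. Control omitted the acceptor. Incorporated 3H was read by liquid scintillation counting and expressed relative to GlcNAc.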

In series [2] the target is T1, Putative glycosyltransferase (Escherichia coli O55:H7). Kind of series: Activity of Escherichia coli O55:H7 glycosyltransferase WbgO. In short, it runs like this:
(§1)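 Apparent kinetics for purified GST-WbgO, using the radioactive UDP-[6-3H]Gal transfer assay with scintillation counting. The acceptor (GlcNAc, GalNAc or lacto-N-triose) was varied at 0.1, 0.2, 0.5, 1 and 2 mM with UDP-Gal fixed at 1 mM. UDP-Gal was varied at 0.1–2 mM with 20 mM GlcNAc. Base buffer was HEPES pH 7.0 with 5 mM MnCl2.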

Substrate in series [3]: CC(=O)N[C@@H]1[C@@H](O)[C@H](O)[C@@H](CO)O[C@H]1O
Kind of series: (§2) Activity of Escherichia coli O55:H7 glycosyltransferase WbgO by Lineweaver-Burke analysis. An outline of the steps:
as §1

Substrate in series [4]: CC(=O)N[C@@H]1[C@@H](O)[C@@H](O)[C@@H](CO)O[C@H]1O
The series is described as §2. An outline of the steps:
as §1

Substrate in series [5]: CC(=O)N[C@H]1[C@H](O[C@H]2[C@@H](O)[C@@H](CO)O[C@@H](O[C@H]3[C@H](O)[C@@H](O)[C@H](O)O[C@@H]3CO)[C@@H]2O)O[C@H](CO)[C@@H](O)[C@@H]1O[C@@H]1O[C@H](CO)[C@H](O)[C@H](O)[C@H]1O
Described as §2. In short, it runs like this: as §1

Substrate in series [6]: CC(=O)N[C@@H]1[C@@H](O)[C@H](O)[C@@H](CO)O[C@H]1O
Kind of series: (§3) Ratio of Kcat to Km for Escherichia coli O55:H7 glycosyltransferase WbgO by Lineweaver-Burke analysis. An outline of the steps:
as §1

Substrate in series [7]: CC(=O)N[C@@H]1[C@@H](O)[C@@H](O)[C@@H](CO)O[C@H]1O
The series is described as §3. An outline of the steps: as §1

Substrate in series [8]: CC(=O)N[C@H]1[C@H](O[C@H]2[C@@H](O)[C@@H](CO)O[C@@H](O[C@H]3[C@H](O)[C@@H](O)[C@H](O)O[C@@H]3CO)[C@@H]2O)O[C@H](CO)[C@@H](O)[C@@H]1O[C@@H]1O[C@H](CO)[C@H](O)[C@H](O)[C@H]1O
The series is described as §3. An outline of the steps:
as §1

The source made the active and inactive calls. The calls are words filed in the database; no cut-off is given here.

As for `CC(=O)N[C@H]1[C@H](Oc2ccc([N+](=O)[O-])cc2)O[C@H](CO)[C@@H](O)[C@@H]1O`, the Activity in series [1] was found to be 73%.
Take `CC(=O)N[C@H]1[C@H](O[C@H]2[C@@H](O)[C@@H](CO)O[C@@H](O[C@H]3[C@H](O)[C@@H](O)[C@H](O)O[C@@H]3CO)[C@@H]2O)O[C@H](CO)[C@H](O)[C@@H]1O`: the Activity in series [1] is 16%.
`CC(=O)N[C@@H]1[C@@H](O)[C@H](O)[C@@H](CO)O[C@H]1O` returned an Activity in series [1] of 100%. Besides, the result in series [2] was Active.
In turn, `CC(=O)N[C@@H]1[C@@H](O)[C@@H](O)[C@@H](CO)O[C@H]1O` showed an Activity in series [1] of 43%. The result in series [2] was Active.

B1: Putative glycosyltransferase (Escherichia coli O55:H7), B1B4J9 (protein)
chain: MIIDEAESAESTHPVVSVILPVNKKNPFLDEAINSILSQTFSSFEIIIVANCCTDDFYNELKHKVNDKIKLIRTNIAYLPYSLNKAIDLSNGEFIARMDSDDISHPDRFTKQVDFLKNNPYVDVVGTNAIFIDDKGREINKTKLPEENLDIVKNLPYKCCIVHPSVMFRKKVIASIGGYMFSNYSEDYELWNRLSLAKIKFQNLPEYLFYYRLHEGQSTAKKNLYMVMVNDLVIKMKCFFLTGNINYLFGGIRTIASFIYCKYIK
As for B1, the Km was determined as 323 µM in series [3], 327 µM in series [4] and 55 µM in series [5]. Further, the Vmax in series [3] amounted to 179 pmol/min; in series [4] it was 120 pmol/min; in series [5] it was 176 pmol/min. Further, the figures for the kcat in series [3], in series [4] and in series [5] were 2.55 min⁻¹, 1.71 min⁻¹ and 2.5 min⁻¹, respectively. The figures for the catalytic efficiency (kcat/Km) in series [6], in series [7] and in series [8] were 7.89 mM⁻¹ min⁻¹, 5.23 mM⁻¹ min⁻¹ and 16.7 mM⁻¹ min⁻¹, respectively.
